Screening results from PubChem.
KCC2 mod: modulators of human KCC2 chloride dependent transport; Q9H2X9; KCC2 cells, thallium flux FluoZin-2 fluorescence; B-score of Tl+ flux slope (higher = more flux/activation; lower = inhibition) at 10 µM; actives 2.2% (n = 190,000);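 active = thallium flux slope and its plate-corrected score both differing from the plate sample mean at a set confidence after two filtering rounds, in either direction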;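 also: slope of fluorescence scaled to starting intensity during 10 to 20 s after thallium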
KCNK9 inh: inhibitors of human KCNK9 two-pore domain potassium channel. Q9NPC2. HEK293 KCNK9, FluxOR thallium flux fluorescence; active compounds read low. B-score at 10 µM. actives 1.2% (n = 310,000). AID 488922;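 active = ratio B-score over 3 SD below the library mean, with starting fluorescence within 5 SD of its mean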;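 also: negative B-score means less thallium flux so channel inhibition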
KCNQ1 act: potentiators or activators of human KCNQ1 potassium channel | CHO-K1 KCNQ1, thallium flux FluxOR fluorescence; active compounds read high | B-score at 10 µM | actives 0.35% (n = 310,000) | AID 2648 | P51787;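 active = fluorescence ratio B-score, a plate-corrected score, at least three library SD, with initial intensity B-score within 5 SD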
Target sequence (P51787 whole entry, looked up): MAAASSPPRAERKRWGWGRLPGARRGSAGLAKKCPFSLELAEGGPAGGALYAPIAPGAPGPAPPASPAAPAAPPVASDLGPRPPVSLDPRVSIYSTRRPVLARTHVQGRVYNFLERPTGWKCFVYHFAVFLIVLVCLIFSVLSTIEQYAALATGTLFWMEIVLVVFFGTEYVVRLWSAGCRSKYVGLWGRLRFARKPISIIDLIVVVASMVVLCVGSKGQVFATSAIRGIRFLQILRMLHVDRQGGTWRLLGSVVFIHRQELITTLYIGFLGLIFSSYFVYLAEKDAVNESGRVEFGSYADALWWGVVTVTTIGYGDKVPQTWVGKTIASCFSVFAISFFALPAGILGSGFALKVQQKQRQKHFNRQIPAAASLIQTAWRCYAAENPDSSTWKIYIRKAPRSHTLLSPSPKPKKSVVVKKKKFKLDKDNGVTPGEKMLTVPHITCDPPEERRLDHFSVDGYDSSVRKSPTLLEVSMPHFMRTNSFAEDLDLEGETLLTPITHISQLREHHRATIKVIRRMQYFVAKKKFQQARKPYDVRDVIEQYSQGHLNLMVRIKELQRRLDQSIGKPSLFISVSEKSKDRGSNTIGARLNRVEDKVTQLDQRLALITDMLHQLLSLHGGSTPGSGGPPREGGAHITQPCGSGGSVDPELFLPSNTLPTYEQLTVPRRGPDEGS
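Schedule – 37 °C overnight plating, 90-min dark dye load, 20-min compound pretreatment · System – stable KCNQ1 CHO-K1 line · Probe or stimulus – thallium- and potassium-containing depolarizing buffer · Measured by – kinetic FluxOR fluorescence, 10 s baseline plus 110 s post-stimulus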
KCNQ1 block: blocks the human KCNQ1 potassium channel; P51787; CHO-K1 KCNQ1, FluxOR thallium flux fluorescence; active compounds read high; B-score at 10 µM; actives 1.3% (n = 310,000); AID 2642;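 active = compounds whose thallium flux B-score, printed positive for inhibition, exceeds three library SD while starting fluorescence stays within three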;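 also: channel opened by potassium depolarization with thallium stimulus after 20 min compound exposure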
KCNK3 inh: human KCNK3 channel inhibition, primary screen; O14649; actives 0.84% (n = 340,000); B-score at 10 µM; AID 602410; CHO-KCNK3 thallium flux, FluxOR fluorescence; active compounds read low;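 active = B-score under library mean minus 4 SD, starting fluorescence ratio at most library mean plus 5 SD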;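 also: more negative B-score means stronger inhibition of thallium flux through KCNK3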
hERG rescue: hERG (human) protection from proarrhythmic block; actives 0.51% (n = 310,000); activation (rescue from dofetilide block), less the hit threshold, % at 10 µM; CHO-hERG, FluxOR thallium flux, dofetilide IC70 present; Q12809;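 active = activation above the mean of controls blocked by dofetilide plus 5 SD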;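 also: thallium influx through hERG after potassium depolarization seen as dye fluorescence rise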
Numbers stand for hits; 0 = inactive; - = no result shown. Compounds with a hit are over-represented: about 4.1% of the library has one in this group of screens.

SMILES	KCC2 mod	KCNK9 inh	KCNQ1 act	KCNQ1 block	KCNK3 inh	hERG rescue
Cc1cc(OCC(=O)N(C)Cc2ccccc2)ccc1Cl	-	0	0	0	0	0
c1ccc(CN2CN=C(Nc3nc4ccccc4s3)NC2)cc1	0	0	0	0	0	0
C=CCc1ccc(OCCCOc2ccc(C)cc2OC)c(OC)c1	0	0	0	0	0	0
COc1ccc(C(=O)Nc2cccc(OC(=O)c3ccc(C)c(C)c3)c2)cc1	0	0	0	6	0	0
CCC(=O)N(c1nnc(SCC(=O)Nc2ccc(N3CCOCC3)cc2)s1)C1CC1	-	-	-	-	0	-
COc1cccc(NC(=O)CN2C(=O)c3cccnc3Oc3ccc(Cl)cc32)c1	-	0	0	0	0	0
COC(=O)c1c(C)[nH]c(C(=O)COC(=O)Cn2cc(C(F)(F)F)ccc2=O)c1C	-	-	-	-	0	-
CCCCNC(=O)c1cccc2c(=O)c(C)c(-c3ccccc3)oc12	0	0	0	0	0	0
Cc1ccc(CSCc2ccc(C(=O)NC3CC3)o2)cc1	-	0	0	0	0	0
O=C(N/N=C/c1cccc(Br)c1)c1ccc(Cn2cc(Br)cn2)o1	0	-7.47	0	0	0	0
COc1ccccc1NS(=O)(=O)c1cc(C(=O)Nc2ccc(S(=O)(=O)Nc3onc(C)c3C)cc2)ccc1C	-	-	-	-	0	-
Cc1cc(=O)[nH]c2sc(C(=O)N3c4ccccc4CC3C)c(N)c12 (stereo not given)	-	-	-	-	0	-
CC(Cc1cccs1)NC(=O)Nc1ccc(Cl)cc1 (stereo not given)	0	0	0	0	0	0
CCN(C(=O)COC(=O)/C=C/c1ccc(OC(F)F)c(OC)c1)C1CCS(=O)(=O)C1 (stereo not given)	-	-	-	-	0	-
C=CCn1c(C)cc(-c2csc(NCC)n2)c1C	0	0	0	6	0	0
Cn1c(C(=O)OCC(=O)NCc2ccc(F)cc2)cc2occc21	-	0	0	0	0	0
Cc1ccc(-c2csc(NC(=O)CCNC(=O)c3ccco3)n2)cc1	0	0	0	0	0	0
O=C(CSCc1ccc(Cl)cc1)Nc1ccccc1O	0	0	0	0	0	0
O=C(Cc1ccc(Br)cc1)Nc1ccc2[nH]ncc2c1	-	0	0	0	0	0
Cc1cc(N/N=C/c2cccc(F)c2)nc(NCc2ccccc2)n1	0	0	0	8	0	0
CCCN1C(=O)/C(=C/c2ccc(C)s2)NC1=S	39.8	0	32	0	0	31.6
Oc1c(N=NC(=S)Nc2ccccc2F)c2ccccc2n1Cc1cccc(Cl)c1	0	0	0	0	0	16
CCOC(=S)NC(=O)c1sc2ccccc2c1Cl	74	0	96	0	0	22
COc1cc2cc(CCCOC(=O)c3ccco3)oc(=O)c2cc1OC	-	-	-	-	0	-
Cc1ccc(C)c(N2CCN(S(=O)(=O)c3ccc4c(c3)OCCO4)CC2)c1	0	0	0	0	0	0
SMILES	KCC2 mod	KCNK9 inh	KCNQ1 act	KCNQ1 block	KCNK3 inh	hERG rescue
Cc1ccc(C(=O)N/C(=C\c2ccc(-c3ccc(Br)cc3)o2)C(=O)NCCCN(C)C)cc1	0	0	0	8	0	0
CN1C(=O)C2(OCC(C)([N+](=O)[O-])CO2)c2ccccc21 (stereo not given)	-	0	0	0	0	8.6
CCN1CCCC1CNC(=O)c1ccc2c(c1)NC(=O)/C(=C\c1ccc(C)cc1)S2 (stereo not given)	-	0	0	11	0	0
COC(=O)c1sccc1NC(=O)CSc1ccccc1NS(=O)(=O)c1ccccc1Cl	-	-7.2	0	0	0	0
O=C(C1CCC(=O)N(C2CCCC2)C1)N1CCC(Oc2ccccc2Cl)CC1 (stereo not given)	-	0	0	0	0	0
COc1ccc(CN2CCNC(=O)C2CC(=O)NCc2csc(C)n2)c(F)c1 (stereo not given)	-	0	0	0	0	0
COCC1CCN(C(=O)C2CCC(=O)N(C3CCCCCC3)C2)CC1 (stereo not given)	-	0	0	0	0	0
CCc1ccc(OCc2nnc(SCC(=O)N3CCOCC3)o2)cc1	0	0	0	0	0	0
CCOC(=O)c1[nH]c(C)c(C(=O)/C=C/c2ccc(C(=O)O)cc2)c1C	-	0	0	0	0	0
NC(=S)N=Nc1c(O)n(Cc2ccc(Br)cc2)c2ccccc12	0	0	0	0	0	15
Oc1ccc(Oc2ccc(Oc3ccc(O)cc3)cc2)cc1	-	-6.9	0	13	0	0
O=C(Nc1nc(-c2ccccc2)cs1)c1ccc(N2CCOCC2)c([N+](=O)[O-])c1	0	0	0	7	0	0
CC1CN(CCc2ccccc2)c2nc3c(c(=O)n(CC(N)=O)c(=O)n3C)n2C1 (stereo not given)	-	0	0	0	0	0
CC(C)CNC(=S)NC(=O)c1ccc([N+](=O)[O-])cc1	20	0	0	0	0	0
Cc1ccc(OCCCCNC2CCCC(C)C2C)c(C)c1 (stereo not given)	0	0	0	6	0	0
O=S(=O)(C/C(=C/CO)S(=O)(=O)c1ccccc1)c1ccccc1	-	0	0	6	0	0
Cc1ccc(C(=O)Cc2cc3ccccc3oc2=O)c(C)c1	-	0	0	0	0	0
COc1ccc(NC(=S)N/N=C/c2cccn2Cc2ccc(F)cc2Cl)cc1	3.8	0	0	0	0	0
CC(=O)Nc1ccc(S(=O)(=O)N2CCC(C(=O)O)CC2)cc1	0	0	10	0	0	0
Cc1occc1C(=O)Nc1cccc([N+](=O)[O-])c1	0	0	0	0	0	8.6
COc1ccc(-c2cn3c(C)c(C(=O)N4CCCc5ccccc54)sc3n2)cc1	0	0	0	6	0	0
O=c1c(/C=C(\O)c2ccccc2)nc2ccccc2n1-c1ccccc1	0	-8.1	0	0	0	0
COc1ccc(C2NC(c3ccc(OC)c(OC)c3OC)C(C)C(=O)C2C)c(OC)c1OC (stereo not given)	0	0	10	0	0	0
Cc1ccc(/C=N/Nc2ncc(Cl)cc2Cl)s1	0	0	0	7	0	0
Cc1cc(C)nc(SCC(=O)N/N=C/c2cc(C)n(-c3ccccc3C)c2C)n1	0	0	0	0	0	0
COCCNc1oc(Cc2cccc3ccccc23)nc1C#N	-	0	0	0	0	0
O=C(Nc1cccc(Cl)c1)c1ccccc1NC(=O)C1CCCCC1C(=O)O (stereo not given)	-	0	0	0	0	0
Cc1ccc(-c2cc(C(=O)N/N=C/c3cccnc3)c3ccccc3n2)cc1C	-	0	0	0	-9.7	0
O=C(NNC(=O)c1cc(-c2cccnc2)nc2ccccc12)Nc1ccc(Cl)cc1	0	0	0	12	0	0
Cc1ccc([N+](=O)[O-])cc1NC(=O)c1ccoc1C	0	0	0	0	0	0
